Consider 18 compounds from ChEMBL document CHEMBL3872218, “Synthesis and T-type calcium channel-blocking effects of aryl(1,5-disubstituted-pyrazol-3-yl)methyl sulfonamides for neuropathic pain treatment” (Eur J Med Chem, 2016).

pIC50: −log10 of the molar value.

Series [1] has as its target T1, Voltage-dependent T-type calcium channel subunit alpha-1G (Homo sapiens, UniProt O43497). The experiment in a line: Inhibition of Cav3.1 alpha1G (unknown origin) expressed in HEK293 cells assessed as decrease in KCl-induced depolarization mediated intracellular Ca2+ level at 10 uM by fluo3/AM based high throughput screening assay relative to control. The series is classed as cell-based. An outline of the steps:
(§1)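 HEK293 cells stably expressing Cav3.1 or Cav3.2 plated at 4 × 10⁴ cells/well and used the next day. Loaded 60 min at room temperature with […] fluo3/AM plus 0.001% Pluronic F-127 in HEPES-buffered saline (1.8 mM CaCl₂, pH 7.4). Ca²⁺ fluorescence read on FDSS6000 as % inhibition, compound at […].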

The target of series [2] is T2, Voltage-dependent T-type calcium channel subunit alpha-1H (Homo sapiens, UniProt O95180). The experiment in a line: Inhibition of Cav3.2 alpha1H (unknown origin) expressed in HEK293 cells assessed as decrease in KCl-induced depolarization mediated intracellular Ca2+ level at 10 uM by fluo3/AM based high throughput screening assay relative to control. The series is classed as cell-based. An outline of the steps:
as §1

The subject of series [3] is Rattus norvegicus. The experiment in a line: Antineuropathic pain activity in rat spinal nerve ligation model assessed as effect on cold allodynia by measuring frequency of paw withdrawal at 100 mg/kg, po measured at 3 hrs relative to control. The series is classed as functional. The method, boiled down:
(§2)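 Spinal nerve ligation rats tested 2 weeks after nerve surgery, 100 mg/kg oral, n = 4 per group. Behaviour re-tested at 1, 3 and 5 h after dosing. Mechanical allodynia: von Frey filament applied five times, every 3–4 s, to the hind paw on a wire mesh floor. Cold allodynia: acetone applied to the plantar hind paw on a metal mesh floor.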

Series [4] relates to Rattus norvegicus. Kind of series: Antineuropathic pain activity in rat spinal nerve ligation model assessed as effect on mechanical allodynia by measuring frequency of paw withdrawal at 100 mg/kg, po measured at 1 hr relative to control. The series is classed as functional. An outline of the steps: as §2
In series [5] the test system is Rattus norvegicus. The experiment in a line: Antineuropathic pain activity in rat spinal nerve ligation model assessed as effect on mechanical allodynia by measuring frequency of paw withdrawal at 100 mg/kg, po measured at 3 hrs relative to gabapentin. The series is classed as functional. The method, boiled down:
as §2

Series [6] relates to Rattus norvegicus. Kind of series: Antineuropathic pain activity in rat spinal nerve ligation model assessed as effect on mechanical allodynia by measuring frequency of paw withdrawal at 100 mg/kg, po measured at 5 hrs relative to control. The series is classed as functional. An outline of the steps: as §2
Series [7] relates to Rattus norvegicus. The experiment in a line: Antineuropathic pain activity in rat spinal nerve ligation model assessed as effect on mechanical allodynia by measuring frequency of paw withdrawal at 100 mg/kg, po measured at 5 hrs relative to gabapentin. The series is classed as functional. The method, boiled down:
as §2

The test system of series [8] is Rattus norvegicus. The experiment in a line: Antineuropathic pain activity in rat spinal nerve ligation model assessed as effect on cold allodynia by measuring frequency of paw withdrawal at 100 mg/kg, po measured at 5 hrs relative to control. The series is classed as functional. An outline of the steps: as §2
The subject of series [9] is Rattus norvegicus. Kind of series: Antineuropathic pain activity in rat spinal nerve ligation model assessed as effect on cold allodynia by measuring frequency of paw withdrawal at 100 mg/kg, po measured at 1 hr relative to gabapentin. The series is classed as functional. The method, boiled down: as §2
The test system of series [10] is Rattus norvegicus. Kind of series: Antineuropathic pain activity in rat spinal nerve ligation model assessed as effect on cold allodynia by measuring frequency of paw withdrawal at 100 mg/kg, po measured at 1 hr relative to control. The series is classed as functional. The method, boiled down: as §2
For series [11], the system named is Rattus norvegicus. The experiment in a line: Antineuropathic pain activity in rat spinal nerve ligation model assessed as effect on cold allodynia by measuring frequency of paw withdrawal at 100 mg/kg, po measured at 5 hrs relative to gabapentin. The series is classed as functional. An outline of the steps: as §2
Series [12] relates to Rattus norvegicus. The experiment in a line: Antineuropathic pain activity in rat spinal nerve ligation model assessed as effect on cold allodynia by measuring frequency of paw withdrawal at 100 mg/kg, po measured at 3 hrs relative to gabapentin. The series is classed as functional. An outline of the steps:
as §2

For series [13], the system named is Rattus norvegicus. Kind of series: Antineuropathic pain activity in rat spinal nerve ligation model assessed as effect on mechanical allodynia by measuring frequency of paw withdrawal at 100 mg/kg, po measured at 3 hrs relative to control. The series is classed as functional. An outline of the steps:
as §2

Series [14] relates to Rattus norvegicus. Kind of series: Antineuropathic pain activity in rat spinal nerve ligation model assessed as effect on mechanical allodynia by measuring frequency of paw withdrawal at 100 mg/kg, po measured at 1 hr relative to gabapentin. The series is classed as functional. The method, boiled down: as §2
Series [15] can be described thus: Metabolic stability in human liver microsomes assessed as compound remaining at 1 uM in presence of NADPH as cofactor by LC-MS/MS method. The series is classed as ADME. The following applies: read-out: Stability. An outline of the steps: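 Pooled mixed-gender human liver microsomes incubated with compound at 37 °C with NADPH as cofactor. Result given as % parent compound remaining.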
A general note: Liver microsomes are vesicles of endoplasmic reticulum, rich in cytochrome P450 enzymes.

Series [16] addresses T1, Voltage-dependent T-type calcium channel subunit alpha-1G. The experiment in a line: Inhibition of Cav3.1 alpha1G (unknown origin) expressed in HEK293 cells by whole-cell patch clamp method. The series is classed as cell-based. The method, boiled down: (§3)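 Whole-cell patch clamp on HEK293 cells expressing Cav3.1 or Cav3.2. T-type currents evoked every 15 s by a 50-ms step from −100 mV to −30 mV. External solution (mM): 140 NaCl, 2 CaCl₂, 10 HEPES, 10 glucose, pH 7.4.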

Another series addresses CYP2D6 (Homo sapiens, UniProt P10635). Kind of series: Inhibition of human CYP2D6 assessed as remaining activity at 10 uM using vivid CYP450 substrate measured after 15 mins by fluorescence assay relative to quinidine. The series is classed as ADME. Conditions: probe vivid CYP450 substrate, read-out: Activity. An outline of the steps:
(§4)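 Vivid fluorescence CYP assay: test compound at […] in water, mixed with BACULOSOMES master pre-mix and regeneration system, preincubated 15 min at 37 °C. Reaction started with Vivid substrate and NADPH. Remaining activity read by fluorescence as % of control, triplicate, mean ± SD. Isoform-specific reference inhibitors: α-naphthoflavone (1A2), sulfaphenazole (2C9), quinidine (2D6), ketoconazole (3A4).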

In the next series the target is CYP2C9 (Homo sapiens, UniProt P11712). The experiment in a line: Inhibition of human CYP2C9 assessed as remaining activity at 10 uM using vivid CYP450 substrate measured after 15 mins by fluorescence assay relative to sulfaphenazol. The series is classed as ADME. Conditions: probe vivid CYP450 substrate, read-out: Activity. The method, boiled down: as §4
A further series concerns the target CYP3A4 (Homo sapiens, UniProt P08684). Kind of series: Inhibition of human CYP3A4 assessed as remaining activity at 10 uM using vivid CYP450 substrate measured after 15 mins by fluorescence assay relative to ketoconazole. Conditions: probe vivid CYP450 substrate, read-out: Activity. The series is classed as ADME. An outline of the steps: as §4
The target in series [17] is T2, Voltage-dependent T-type calcium channel subunit alpha-1H. Kind of series: Inhibition of Cav3.2 alpha1H (unknown origin) expressed in HEK293 cells by whole-cell patch clamp method. The series is classed as cell-based. An outline of the steps: as §3
A further series is filed under the species Homo sapiens. Kind of series: Inhibition of N-type Ca2+ channel (unknown origin) at 10 uM by whole-cell patch clamp method relative to control.
Another series has as its system N1E-115. The experiment in a line: Inhibition of voltage dependent T-type Ca2+ channel in mouse N1E-115 cells assessed as reduction in transient inward Ca2+ current at 50 uM by whole-cell patch clamp method relative to control. The series is classed as cell-based.
For series [18], the species on record is Rattus norvegicus. Kind of series: Inhibition of voltage dependent T-type Ca2+ channel in Wistar rat cerebral cortex assessed as reduction in transient inward Ca2+ current at -60 mV holding potential at 500 uM by whole-cell patch clamp method relative to control.

T2 sequence (O95180 whole entry): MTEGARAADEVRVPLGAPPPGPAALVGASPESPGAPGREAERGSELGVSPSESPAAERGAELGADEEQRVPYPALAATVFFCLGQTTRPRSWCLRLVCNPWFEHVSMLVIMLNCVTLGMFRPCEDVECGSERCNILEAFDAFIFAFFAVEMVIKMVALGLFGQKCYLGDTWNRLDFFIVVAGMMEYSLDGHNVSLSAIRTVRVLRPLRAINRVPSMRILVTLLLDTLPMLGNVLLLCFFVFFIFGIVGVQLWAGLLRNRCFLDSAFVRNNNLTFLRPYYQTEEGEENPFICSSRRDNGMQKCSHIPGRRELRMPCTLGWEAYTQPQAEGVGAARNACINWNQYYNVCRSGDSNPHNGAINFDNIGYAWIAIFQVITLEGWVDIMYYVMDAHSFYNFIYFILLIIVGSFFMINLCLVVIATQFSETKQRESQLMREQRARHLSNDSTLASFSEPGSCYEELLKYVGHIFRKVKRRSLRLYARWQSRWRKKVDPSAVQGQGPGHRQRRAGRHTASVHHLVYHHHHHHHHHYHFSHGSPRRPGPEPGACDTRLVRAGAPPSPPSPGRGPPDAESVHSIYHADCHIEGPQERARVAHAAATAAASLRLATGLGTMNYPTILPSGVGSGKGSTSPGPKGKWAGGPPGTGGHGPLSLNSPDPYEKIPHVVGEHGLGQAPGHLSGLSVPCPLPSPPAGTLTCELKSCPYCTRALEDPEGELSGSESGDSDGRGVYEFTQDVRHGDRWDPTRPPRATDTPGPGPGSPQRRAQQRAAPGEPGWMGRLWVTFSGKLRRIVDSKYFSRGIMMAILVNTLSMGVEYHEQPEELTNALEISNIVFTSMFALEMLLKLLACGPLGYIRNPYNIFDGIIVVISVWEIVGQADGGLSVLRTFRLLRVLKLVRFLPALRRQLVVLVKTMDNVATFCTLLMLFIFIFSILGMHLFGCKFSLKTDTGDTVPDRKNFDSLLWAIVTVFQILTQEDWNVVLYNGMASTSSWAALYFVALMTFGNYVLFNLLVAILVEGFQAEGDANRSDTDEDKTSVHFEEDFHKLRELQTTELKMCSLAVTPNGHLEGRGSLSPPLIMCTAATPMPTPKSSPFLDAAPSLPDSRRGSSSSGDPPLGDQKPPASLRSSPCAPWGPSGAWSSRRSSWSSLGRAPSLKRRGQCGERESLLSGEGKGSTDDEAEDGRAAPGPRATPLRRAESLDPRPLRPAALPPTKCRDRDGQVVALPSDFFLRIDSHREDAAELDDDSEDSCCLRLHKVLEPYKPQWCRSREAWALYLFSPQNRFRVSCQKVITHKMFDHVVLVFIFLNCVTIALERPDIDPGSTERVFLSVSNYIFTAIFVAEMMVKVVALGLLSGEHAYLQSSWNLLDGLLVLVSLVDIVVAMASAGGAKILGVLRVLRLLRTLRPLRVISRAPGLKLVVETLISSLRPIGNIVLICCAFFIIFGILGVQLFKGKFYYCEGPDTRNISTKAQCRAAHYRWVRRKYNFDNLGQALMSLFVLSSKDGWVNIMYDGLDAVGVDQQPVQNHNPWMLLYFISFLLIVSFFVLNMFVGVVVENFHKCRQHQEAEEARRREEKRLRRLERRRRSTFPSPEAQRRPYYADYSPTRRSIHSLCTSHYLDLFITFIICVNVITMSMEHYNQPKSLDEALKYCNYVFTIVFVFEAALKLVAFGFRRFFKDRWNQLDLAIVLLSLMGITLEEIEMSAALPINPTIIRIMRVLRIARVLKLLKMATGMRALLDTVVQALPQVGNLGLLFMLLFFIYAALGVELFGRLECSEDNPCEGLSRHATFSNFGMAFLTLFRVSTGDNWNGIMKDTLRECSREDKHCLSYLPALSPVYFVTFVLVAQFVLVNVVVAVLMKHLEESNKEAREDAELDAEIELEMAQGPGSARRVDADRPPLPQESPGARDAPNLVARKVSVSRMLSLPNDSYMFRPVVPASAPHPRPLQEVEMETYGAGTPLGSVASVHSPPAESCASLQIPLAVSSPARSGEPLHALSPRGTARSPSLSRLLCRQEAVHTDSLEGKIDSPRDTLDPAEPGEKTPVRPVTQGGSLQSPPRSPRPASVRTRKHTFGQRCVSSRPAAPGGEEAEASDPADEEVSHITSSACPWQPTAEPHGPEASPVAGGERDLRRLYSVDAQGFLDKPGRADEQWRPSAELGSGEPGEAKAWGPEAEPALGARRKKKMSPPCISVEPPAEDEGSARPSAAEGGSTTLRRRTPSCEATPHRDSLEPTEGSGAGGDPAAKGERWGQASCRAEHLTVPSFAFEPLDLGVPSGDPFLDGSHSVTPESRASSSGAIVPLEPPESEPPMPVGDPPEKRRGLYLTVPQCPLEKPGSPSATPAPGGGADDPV
T1 sequence (O43497 whole entry): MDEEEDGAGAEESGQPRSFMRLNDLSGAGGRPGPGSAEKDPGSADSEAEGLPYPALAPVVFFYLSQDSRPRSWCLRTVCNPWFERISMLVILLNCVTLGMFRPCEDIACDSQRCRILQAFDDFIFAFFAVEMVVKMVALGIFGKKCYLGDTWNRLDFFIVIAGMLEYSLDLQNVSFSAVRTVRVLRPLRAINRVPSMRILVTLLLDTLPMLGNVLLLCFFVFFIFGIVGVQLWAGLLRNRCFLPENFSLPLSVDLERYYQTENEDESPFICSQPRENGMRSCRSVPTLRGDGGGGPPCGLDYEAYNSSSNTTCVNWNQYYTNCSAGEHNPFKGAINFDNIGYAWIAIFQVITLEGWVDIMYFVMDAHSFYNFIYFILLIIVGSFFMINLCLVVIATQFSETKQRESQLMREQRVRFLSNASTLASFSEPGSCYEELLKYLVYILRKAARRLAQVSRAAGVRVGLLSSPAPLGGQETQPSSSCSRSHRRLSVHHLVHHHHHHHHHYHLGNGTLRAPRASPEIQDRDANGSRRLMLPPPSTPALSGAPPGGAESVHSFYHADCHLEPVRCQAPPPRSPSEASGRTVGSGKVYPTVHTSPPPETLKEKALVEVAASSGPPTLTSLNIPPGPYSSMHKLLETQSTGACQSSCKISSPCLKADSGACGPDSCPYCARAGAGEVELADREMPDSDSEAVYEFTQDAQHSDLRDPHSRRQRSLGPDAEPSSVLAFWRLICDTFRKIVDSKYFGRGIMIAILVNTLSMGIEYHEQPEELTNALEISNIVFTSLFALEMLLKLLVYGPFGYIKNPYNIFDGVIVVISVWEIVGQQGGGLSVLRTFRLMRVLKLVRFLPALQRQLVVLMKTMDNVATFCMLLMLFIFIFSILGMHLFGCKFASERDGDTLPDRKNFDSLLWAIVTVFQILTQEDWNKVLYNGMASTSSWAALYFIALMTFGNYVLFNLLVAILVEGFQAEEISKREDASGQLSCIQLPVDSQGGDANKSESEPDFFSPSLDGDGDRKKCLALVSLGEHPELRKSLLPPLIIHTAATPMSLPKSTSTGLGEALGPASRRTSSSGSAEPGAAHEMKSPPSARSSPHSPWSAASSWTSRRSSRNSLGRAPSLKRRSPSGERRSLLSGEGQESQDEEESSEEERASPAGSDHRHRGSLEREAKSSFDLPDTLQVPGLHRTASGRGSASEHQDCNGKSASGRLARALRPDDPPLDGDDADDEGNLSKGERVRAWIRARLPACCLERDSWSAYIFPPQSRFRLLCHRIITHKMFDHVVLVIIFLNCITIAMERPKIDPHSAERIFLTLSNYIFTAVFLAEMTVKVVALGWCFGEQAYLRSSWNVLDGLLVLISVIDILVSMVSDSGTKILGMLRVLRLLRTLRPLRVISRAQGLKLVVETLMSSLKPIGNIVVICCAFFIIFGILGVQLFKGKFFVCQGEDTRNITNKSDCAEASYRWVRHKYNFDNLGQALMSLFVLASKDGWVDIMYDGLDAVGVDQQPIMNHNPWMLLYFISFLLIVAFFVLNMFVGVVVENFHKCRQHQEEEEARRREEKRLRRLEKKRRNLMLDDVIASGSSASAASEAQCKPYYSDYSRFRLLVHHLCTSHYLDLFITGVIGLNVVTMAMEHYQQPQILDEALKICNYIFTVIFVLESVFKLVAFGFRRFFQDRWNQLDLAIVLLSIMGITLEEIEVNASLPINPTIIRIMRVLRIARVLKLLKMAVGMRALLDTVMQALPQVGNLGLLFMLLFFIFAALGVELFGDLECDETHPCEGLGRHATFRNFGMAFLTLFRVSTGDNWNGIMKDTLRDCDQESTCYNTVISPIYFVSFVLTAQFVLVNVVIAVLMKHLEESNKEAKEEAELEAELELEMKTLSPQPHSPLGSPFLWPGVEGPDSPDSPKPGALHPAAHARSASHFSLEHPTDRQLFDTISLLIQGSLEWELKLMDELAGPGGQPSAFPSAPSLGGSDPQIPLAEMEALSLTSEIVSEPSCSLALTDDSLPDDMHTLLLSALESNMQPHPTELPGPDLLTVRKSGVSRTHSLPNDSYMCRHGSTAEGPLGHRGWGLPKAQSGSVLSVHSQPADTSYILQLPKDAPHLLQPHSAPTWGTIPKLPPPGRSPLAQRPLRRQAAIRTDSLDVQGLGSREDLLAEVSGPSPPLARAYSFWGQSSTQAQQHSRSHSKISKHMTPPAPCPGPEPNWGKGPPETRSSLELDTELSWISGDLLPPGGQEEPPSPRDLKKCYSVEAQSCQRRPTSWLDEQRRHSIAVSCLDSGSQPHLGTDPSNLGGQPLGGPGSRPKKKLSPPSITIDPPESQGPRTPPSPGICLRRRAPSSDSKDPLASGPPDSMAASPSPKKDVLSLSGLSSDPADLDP

Take `CC(C)Cc1cc(CNS(=O)(=O)Cc2cccc3ccccc23)nn1-c1ccccc1`: the inhibition – broadly, the change of the read-out against control, counted positive when it falls – in series [1] stood at 7.09%; in [2], 6.66%.
With `COCC(=O)O[C@]1(CCN(C)CCCc2nc3ccccc3[nH]2)CCc2cc(F)ccc2[C@@H]1C(C)C` [MIBEFRADIL], the MPE in the series with Rattus norvegicus [3] was 34.77%; in the series with Rattus norvegicus [4], 17.29%; with Rattus norvegicus [5] it was 72.78%; in the series with Rattus norvegicus [6], 41.76%; in the series on Rattus norvegicus [7] it was 92.23%; with Rattus norvegicus [8] it was 63.33%. In addition, the MPE with Rattus norvegicus [9] was determined as 57.37%; in the series on Rattus norvegicus [10], 25.25%; in the series on Rattus norvegicus [11], 145.05%; with Rattus norvegicus [12] it was 43.19%; in the series on Rattus norvegicus [13], 41.44%; in the series with Rattus norvegicus [14], 156.75%.
As to `CC(C)(C)n1nc(CNS(=O)(=O)c2ccccc2)cc1-c1cccc(F)c1`, the inhibition was determined as 51.5% in series [1] and 53.5% in series [2].
Turning to `Cc1cc(I)ccc1S(=O)(=O)NCc1cc(CC(C)C)n(-c2ccccc2)n1`, the results for the inhibition in series [1] and in series [2] were 22.6% and 26.6%, respectively.
For `NCC1(CC(=O)O)CCCCC1` [GABAPENTIN], the MPE in the series on Rattus norvegicus [3] was 80.51%; with Rattus norvegicus [4], 11.03%; in the series on Rattus norvegicus [6], 45.28%; with Rattus norvegicus [8] it was 43.66%; in the series with Rattus norvegicus [10], 44.01%; in the series with Rattus norvegicus [13], 56.94%.
With `CC(C)Cc1cc(CNS(=O)(=O)c2ccc(C(C)(C)C)cc2)nn1-c1ccccc1`, the inhibition in series [1] was 46.9%; in [2], 33.4%.
On to `Cc1ccc(S(=O)(=O)NCc2cc(CC(C)C)n(-c3ccccc3)n2)cc1`, for which the inhibition was found to be 57.3% in series [1] and 62.2% in series [2].
With `CC(C)Cc1cc(CNS(=O)(=O)c2c(F)cccc2F)nn1-c1ccccc1`, the values for the inhibition in series [1] and in [2] were 45.1% and 69.3%, respectively.
Take `CC(C)Cc1cc(CNS(=O)(=O)c2cccc(I)c2)nn1-c1ccccc1`: the inhibition in series [1] was 46.4%; in series [2], 44.9%.
In the case of `Cc1ccc(F)c(S(=O)(=O)NCc2cc(CC(C)C)n(-c3ccccc3)n2)c1`, the values for the inhibition in series [1] and in series [2] were 54.9% and 70%, respectively.
As for `CC(C)Cc1cc(CNS(=O)(=O)c2ccc3ccccc3c2)nn1-c1ccccc1`, the inhibition was determined as 19.8% in series [1] and 24.9% in series [2].
For `CC(C)(C)n1nc(CNS(=O)(=O)c2ccccc2)cc1-c1ccccc1`, in that order: 55.5% and 10.4%.
In the case of `CC(C)Cc1cc(CNS(=O)(=O)c2c(Cl)cccc2Cl)nn1-c1ccccc1`, the inhibition stood at 36.9% in series [1] and 56% in series [2].
In the case of `CC(C)Cc1cc(CNS(=O)(=O)CCc2ccccc2)nn1-c1ccccc1`, in series [15], the remaining at 1 µM was 88.2%. For the same compound, the MPE in the series on Rattus norvegicus [3] is 9.07%; in the series with Rattus norvegicus [4], -3.8%; in the series on Rattus norvegicus [5] it was -12.82%; with Rattus norvegicus [6], -4.68%; with Rattus norvegicus [7], -10.34%; in the series with Rattus norvegicus [8] it was 3.08%. The MPE is 7% in the series on Rattus norvegicus [9]; 3.08% in the series on Rattus norvegicus [10]; 7.05% in the series with Rattus norvegicus [11]; 11.27% in the series on Rattus norvegicus [12]; -7.3% in the series on Rattus norvegicus [13]; -34.45% in the series on Rattus norvegicus [14]. In addition, the figures for the inhibition (in series [1]; in [2]; in the series filed under Homo sapiens) were 70.5%, 68.6% and 42.2%, respectively. The results for the pIC50 in series [16] and in series [17] were 4.91 and 4.84, respectively. Also, the activity at 0.25 h, 10 µM amounted to 45.2% at CYP2D6, 45.2% on CYP2C9 and 38.7% on CYP3A4.
For the compound `NS(=O)(=O)Cc1noc2ccccc12`, the inhibition with N1E-115 was 40%; in the series listed under Rattus norvegicus [18], 60%.
As to `CC(C)Cc1cc(CNS(=O)(=O)c2cccc3cccnc23)nn1-c1ccccc1`, the inhibition was 29.8% in series [1] and 61.4% in [2].
For `CC(C)Cc1cc(CNS(=O)(=O)c2cccc(Cl)c2)nn1-c1ccccc1`, the inhibition was determined as 57.6% in [1] and 55.7% in series [2].
With `CC(C)Cc1cc(CNS(=O)(=O)c2cccc3ccccc23)nn1-c1ccccc1`, the inhibition in series [1] was found to be 24.3%; in series [2], 25.2%.
